Assay results as given in ChEMBL document CHEMBL1641375, “Antitumor agents 279. Structure-activity relationship and in vivo studies of novel 2-(furan-2-yl)naphthalen-1-ol (FNO) analogs as potent and selective anti-breast cancer agents” (2011).
In brackets after ≈: the same amount, converted by molar mass.

Assays:
[1] = system: KB; assay: Cytotoxicity against human KB cells after 72 hrs by MTT assay; type: functional; details: read-out: ED50 (the source's name)
In short: (§1)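 Focused human tumour panel: A549 (non-small cell lung), DU145 (prostate), KB (nasopharyngeal), KB-VIN (MDR KB subline selected with vincristine), MDA-MB-231 (ER-negative basal-like breast), SK-BR-3 (ER-negative, HER2-overexpressing luminal-like breast), ZR-75-1 (ER-positive, HER2-overexpressing luminal-like breast). Run by previously published methods.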

[2] = Cytotoxicity against human KBVIN cells after 72 hrs by MTT assay; type: functional; details: read-out: ED50 (the source's name); in short: as §1
[3] = system: A549; assay: Cytotoxicity against human A549 cells after 72 hrs by MTT assay; type: functional; details: A549, 72 h, read-out: ED50 (the source's name); in short: as §1
[4] = system: DU-145; assay: Cytotoxicity against human DU145 cells after 72 hrs by MTT assay; type: functional; details: DU-145, 72 h, read-out: ED50 (the source's name); in short: as §1
[5] = system: SK-BR-3; assay: Cytotoxicity against human SKBR3 cells after 72 hrs by MTT assay; type: functional; details: SK-BR-3, 72 h, read-out: ED50 (the source's name); in short: as §1
[6] = system: ZR-75-1; assay: Cytotoxicity against human ZR-75-1 cells after 72 hrs by MTT assay; type: functional; details: ZR-75-1, 72 h, read-out: ED50 (the source's name); in short: as §1
[7] = system: MDA-MB-231; assay: Cytotoxicity against human MDA-MB-231 cells after 72 hrs by MTT assay; type: functional; details: MDA-MB-231, 72 h, read-out: ED50 (the source's name); in short: as §1
[8] = system: SK-BR-3; assay: Selectivity ratio, ED50 for human KB cells to ED50 for human SKBR3 cells; type: functional
[9] = system: SK-BR-3; assay: Selectivity ratio, ED50 for human KBVIN cells to ED50 for human SKBR3 cells; type: functional
[10] = system: A549; assay: Selectivity ratio, ED50 for human A549 cells to ED50 for human SKBR3 cells; type: functional
[11] = system: SK-BR-3; assay: Selectivity ratio, ED50 for human DU145 cells to ED50 for human SKBR3 cells; type: functional
[12] = system: ZR-75-1; assay: Selectivity ratio, ED50 for human ZR-75-1 cells to ED50 for human SKBR3 cells; type: functional
[13] = system: MDA-MB-231; assay: Selectivity ratio, ED50 for human MDA-MB-231 cells to ED50 for human SKBR3 cells; type: functional
[14] = Inhibition of mammary epithelial cells proliferation in Brca1/p53-deficient C57BL/6 and 129/Sv mouse assessed as reduction of mammary gland branching point at 0.1 mg, po qd for 11 days relative to control; type: functional, Epithelial cell; details: in the assay text read “ip qd” for “po qd”
In short: (§2)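 Three-month-old Brca1/p53-deficient or wild-type mice (C57BL/6 × 129/Sv background) received 0.1 mg i.p. daily for 11 days in DMSO/40% PEG/0.9% NaCl, or vehicle alone. Mammary gland whole mounts were fixed in Carnoy's fixative for 3 h and stained with Carmine alum overnight. Branching points were counted in three random areas totalling about 2 mm2.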

[15] = system: Epithelial cell; assay: Inhibition of wild type mammary epithelial cells proliferation in wild type C57BL/6 and 129/Sv mouse assessed as reduction of mammary gland branching point at 0.1 mg, po qd for 11 days relative to control; type: functional; details: in the assay text read “ip qd” for “po qd”; in short: as §2
[16] = Inhibition of mammary epithelial cells proliferation in Brca1/p53-deficient C57BL/6 and 129/Sv mouse assessed as reduction of BrdU positive cells at 0.1 mg, po qd for 11 days relative to control in presence of bromodeoxyuridine treated orally with drinking water last 3 days of treatment; type: functional, Epithelial cell; details: in the assay text read “ip qd” for “po qd”
In short: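 Three-month-old Brca1f11/f11p53f5&6/f5&6Crec or wild-type mice (mixed C57BL/6 and 129/Sv background) dosed 0.1 mg i.p. daily for 11 days. Dosing solution was 10 µL of a 10 mg/mL DMSO stock with 30 µL 40% PEG and 60 µL 0.9% NaCl; vehicle lacked compound. BrdU given in drinking water over the last 3 days. Glands fixed in 4% paraformaldehyde, paraffin-sectioned, citrate pH 6.0 antigen retrieval, anti-BrdU 1:1000. BrdU-positive cells per duct counted over ≥15 ducts/animal, ≥3 mice/genotype.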

Row | Compound | EC50 [1] [µg/mL] | EC50 [2] [µg/mL] | EC50 [3] [µg/mL] | EC50 [4] [µg/mL] | EC50 [5] [µg/mL] | EC50 [6] [µg/mL] | EC50 [7] [µg/mL] | Ratio ED50 [8] | Ratio ED50 [9] | Ratio ED50 [10] | Ratio ED50 [11] | Ratio ED50 [12] | Ratio ED50 [13] | inhibition (INH) [14] [%] | inhibition (INH) [15] [%] | inhibition (INH) [16] [%]
1 | CCOc1c(-c2occ(C)c2C(=O)O)ccc2c(CC)cccc12 | > 10 | > 10 | > 10 | > 10 | > 10 | > 10 | > 10 | – | – | – | – | – | – | – | – | –
2 | CCOC(=O)c1c(C)coc1-c1ccc2c(CC)cccc2c1OC | 2.2 (≈ 6.5 µM) | 1.8 (≈ 5.32 µM) | 3.8 (≈ 11.2 µM) | 2.2 (≈ 6.5 µM) | 2.5 (≈ 7.39 µM) | 3.9 (≈ 11.5 µM) | 4.3 (≈ 12.7 µM) | – | – | – | – | – | – | – | – | –
3 | CCCOC(=O)c1c(C)coc1-c1ccc2c(CC)cccc2c1OC | > 10 | > 10 | > 10 | > 10 | > 10 | > 10 | > 10 | – | – | – | – | – | – | – | – | –
4 | CCc1cccc2c(OC)c(-c3occ(C)c3C(=S)OC)ccc12 | 4.3 (≈ 12.6 µM) | 5.1 (≈ 15 µM) | 6.2 (≈ 18.2 µM) | 5.7 (≈ 16.7 µM) | 6.3 (≈ 18.5 µM) | 5.8 (≈ 17 µM) | 7.1 (≈ 20.9 µM) | – | – | – | – | – | – | – | – | –
5 | CCc1cccc2c(OC)c(-c3occ(C)c3C(=O)NC)ccc12 | > 10 | > 10 | > 10 | > 10 | > 10 | > 10 | > 10 | – | – | – | – | – | – | – | – | –
6 | CCc1cccc2c(OC)c(-c3occ(C)c3C(=O)On3nnc4ccccc43)ccc12 | > 10 | > 10 | > 10 | > 10 | > 10 | > 10 | > 10 | – | – | – | – | – | – | – | – | –
7 | CCOc1c(-c2occ(C)c2C(=O)OC)ccc2c(CC)cccc12 | 1.8 (≈ 5.32 µM) | 1.7 (≈ 5.02 µM) | 2.4 (≈ 7.09 µM) | 1.9 (≈ 5.61 µM) | 1.9 (≈ 5.61 µM) | 1.2 (≈ 3.55 µM) | 1.1 (≈ 3.25 µM) | – | – | – | – | – | – | – | – | –
8 | CCc1cccc2c(OC)c(-c3occ(C)c3CO)ccc12 | 7.1 (≈ 24 µM) | 6.6 (≈ 22.3 µM) | 9.6 (≈ 32.4 µM) | 7.2 (≈ 24.3 µM) | 0.73 (≈ 2.46 µM) | > 10 | > 10 | 9 | 9 | 13.2 | 9 | > 13.7 | > 13.7 | – | – | –
9 | CCOc1c(-c2occ(C)c2CO)ccc2c(CC)cccc12 | > 10 | 6.4 (≈ 20.6 µM) | > 10 | > 10 | 8.8 (≈ 28.4 µM) | 1.4 (≈ 4.51 µM) | 1.7 (≈ 5.48 µM) | – | – | – | – | – | – | – | – | –
10 | CCc1cccc2c(OC(C)=O)c(-c3occ(C)c3COC(C)=O)ccc12 | > 10 | > 10 | > 10 | > 10 | > 10 | > 10 | > 10 | – | – | – | – | – | – | – | – | –
11 | CCc1cccc2c(OC)c(-c3occ(C)c3COC)ccc12 | > 10 | 8.8 (≈ 28.4 µM) | > 10 | > 10 | > 10 | 9.7 (≈ 31.3 µM) | – | – | – | – | – | – | – | – | – | –
12 | CCOCc1c(C)coc1-c1ccc2c(CC)cccc2c1OC | > 10 | > 10 | > 10 | > 10 | > 10 | 9.1 (≈ 28.1 µM) | – | – | – | – | – | – | – | – | – | –
13 | CCc1cccc2c(OC)c(-c3occ(C)c3CBr)ccc12 | > 10 | > 10 | > 10 | > 10 | > 10 | 4.6 (≈ 12.8 µM) | – | – | – | – | – | – | – | – | – | –
14 | CCc1cccc2c(OC)c(-c3occ(C)c3COCC(F)(F)F)ccc12 | 6.6 (≈ 17.4 µM) | 6 (≈ 15.9 µM) | > 10 | 5.7 (≈ 15.1 µM) | 5.3 (≈ 14 µM) | 5.3 (≈ 14 µM) | – | – | – | – | – | – | – | – | – | –
15 | CCc1cccc2c(OC)c(-c3occ(C)c3COC(C)=O)ccc12 | > 10 | > 10 | > 10 | > 10 | > 10 | 3.5 (≈ 10.3 µM) | – | – | – | – | – | – | – | – | – | –
16 | CCc1cccc2c(OC)c(-c3occ(C)c3COC(=O)CCN(CC)CC)ccc12 | > 10 | > 10 | > 10 | > 10 | > 10 | 1.7 (≈ 4.01 µM) | 0.85 (≈ 2.01 µM) | – | – | – | – | – | – | – | – | –
17 | CCOc1c(-c2occ(C)c2COC)ccc2c(CC)cccc12 | > 10 | 5.9 (≈ 18.2 µM) | > 10 | > 10 | > 10 | > 10 | 4.9 (≈ 15.1 µM) | – | – | – | – | – | – | – | – | –
18 | CCOc1c(-c2occ(C)c2COC(C)=O)ccc2c(CC)cccc12 | > 10 | 5.8 (≈ 16.5 µM) | > 10 | > 10 | > 10 | 4.9 (≈ 13.9 µM) | > 10 | – | – | – | – | – | – | – | – | –
19 | CCc1cccc2c(O)c(-c3occ(C)c3C(=O)O)ccc12 | 9.1 (≈ 30.7 µM) | 7 (≈ 23.6 µM) | – | 8.7 (≈ 29.4 µM) | 1 (≈ 3.37 µM) | 0.3 (≈ 1.01 µM) | – | – | – | – | – | – | – | 70 | 29 | 83
20 | CCc1cccc2c(OC)c(-c3occ(C)c3C(=O)OC)ccc12 | 1.7 (≈ 5.24 µM) | 1.3 (≈ 4.01 µM) | 1.5 (≈ 4.62 µM) | 2.2 (≈ 6.78 µM) | 1.2 (≈ 3.7 µM) | 1.3 (≈ 4.01 µM) | 2.3 (≈ 7.09 µM) | – | – | – | – | – | – | – | – | –
